ChEMBL document CHEMBL4689842, “EUbOPEN Chemogenomics Library wave 1” (2021)

Test system: Fibroblast
Assay: Multiplex assay against human fibroblast
Assay type: toxicity, cell-based
Method in brief: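 Live cells carried four stains from seeding: Hoechst33342, BioTracker Green Microtubule Cytoskeleton Dye, MitoTracker Red and Annexin V Alexa Fluor 680. They were imaged on a CQ1 microscope at 37°C and 5% CO2 after compound addition. Using CellPathfinder machine-learning gating, cells were split into Hoechst high-intensity objects or normal cells, normal cells into healthy, pyknosed or fragmented nuclei, and pyknosed cells into mitotic or apoptotic; tubulin, mitochondrial-mass and membrane-permeability phenotypes are per cents of healthy-nucleus cells.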

[1] = 12 h, 1 µM, compound concentration 1 uM, replicate 1
[2] = 12 h, 1 µM, compound concentration 1 uM, replicate 2
[3] = 12 h, 10 µM, compound concentration 10 uM, replicate 1
[4] = 12 h, 10 µM, compound concentration 10 uM, replicate 2
[5] = 24 h, 1 µM, compound concentration 1 uM, replicate 1
[6] = 24 h, 1 µM, compound concentration 1 uM, replicate 2
[7] = 24 h, 10 µM, compound concentration 10 uM, replicate 1
[8] = 24 h, 10 µM, compound concentration 10 uM, replicate 2
[9] = 48 h, 1 µM, compound concentration 1 uM, replicate 1
[10] = 48 h, 1 µM, compound concentration 1 uM, replicate 2
[11] = 48 h, 10 µM, compound concentration 10 uM, replicate 1
[12] = 48 h, 10 µM, compound concentration 10 uM, replicate 2

Cc1cccc(CN2CCN(C(c3ccccc3)c3ccc(Cl)cc3)CC2)c1.Cl.Cl (stereo not given)
Population Apoptotic (%) [1]: 64%
Population Fragmented Nuclei (%) [1]: 22%
Population Healthy Nuclei (%) [1]: 48%
Population Hoechst High Intensity Objects (%) [1]: 22%
Population Membrane Permeable-Phenotype (%) [1]: 34%
Population Mitochondria Different-Phenotype (%) [1]: 8%
Population Mitotic Cells (%) [1]: 35%
Population Normal (%) [1]: 77%
Population Pyknosed Nuclei (%) [1]: 29%
Population Tubulin-Different-Phenotype (%) [1]: 44%
Total Cell Count [1]: 134
Population Apoptotic (%) [2]: 0%
Population Fragmented Nuclei (%) [2]: 16%
Population Healthy Nuclei (%) [2]: 79%
Population Hoechst High Intensity Objects (%) [2]: 8%
Population Membrane Permeable-Phenotype (%) [2]: 4%
Population Mitochondria Different-Phenotype (%) [2]: 26%
Population Mitotic Cells (%) [2]: 100%
Population Normal (%) [2]: 91%
Population Pyknosed Nuclei (%) [2]: 3%
Population Tubulin-Different-Phenotype (%) [2]: 23%
Total Cell Count [2]: 48
Population Apoptotic (%) [3]: 61%
Population Fragmented Nuclei (%) [3]: 26%
Population Healthy Nuclei (%) [3]: 38%
Population Hoechst High Intensity Objects (%) [3]: 11%
Population Membrane Permeable-Phenotype (%) [3]: 15%
Population Mitochondria Different-Phenotype (%) [3]: 45%
Population Mitotic Cells (%) [3]: 38%
Population Normal (%) [3]: 88%
Population Pyknosed Nuclei (%) [3]: 34%
Population Tubulin-Different-Phenotype (%) [3]: 90%
Total Cell Count [3]: 127
Population Apoptotic (%) [4]: 50%
Population Fragmented Nuclei (%) [4]: 14%
Population Healthy Nuclei (%) [4]: 72%
Population Hoechst High Intensity Objects (%) [4]: 6%
Population Membrane Permeable-Phenotype (%) [4]: 6%
Population Mitochondria Different-Phenotype (%) [4]: 61%
Population Mitotic Cells (%) [4]: 50%
Population Normal (%) [4]: 93%
Population Pyknosed Nuclei (%) [4]: 13%
Population Tubulin-Different-Phenotype (%) [4]: 47%
Total Cell Count [4]: 58
Population Apoptotic (%) [5]: 75%
Population Fragmented Nuclei (%) [5]: 21%
Population Healthy Nuclei (%) [5]: 56%
Population Hoechst High Intensity Objects (%) [5]: 26%
Population Membrane Permeable-Phenotype (%) [5]: 34%
Population Mitochondria Different-Phenotype (%) [5]: 5%
Population Mitotic Cells (%) [5]: 25%
Population Normal (%) [5]: 73%
Population Pyknosed Nuclei (%) [5]: 21%
Population Tubulin-Different-Phenotype (%) [5]: 40%
Total Cell Count [5]: 125
Population Apoptotic (%) [6]: 80%
Population Fragmented Nuclei (%) [6]: 18%
Population Healthy Nuclei (%) [6]: 73%
Population Hoechst High Intensity Objects (%) [6]: 10%
Population Membrane Permeable-Phenotype (%) [6]: 11%
Population Mitochondria Different-Phenotype (%) [6]: 13%
Population Mitotic Cells (%) [6]: 20%
Population Normal (%) [6]: 89%
Population Pyknosed Nuclei (%) [6]: 8%
Population Tubulin-Different-Phenotype (%) [6]: 22%
Total Cell Count [6]: 47
Population Apoptotic (%) [7]: 66%
Population Fragmented Nuclei (%) [7]: 29%
Population Healthy Nuclei (%) [7]: 44%
Population Hoechst High Intensity Objects (%) [7]: 14%
Population Membrane Permeable-Phenotype (%) [7]: 16%
Population Mitochondria Different-Phenotype (%) [7]: 40%
Population Mitotic Cells (%) [7]: 33%
Population Normal (%) [7]: 85%
Population Pyknosed Nuclei (%) [7]: 26%
Population Tubulin-Different-Phenotype (%) [7]: 86%
Total Cell Count [7]: 132
Population Apoptotic (%) [8]: 11%
Population Fragmented Nuclei (%) [8]: 10%
Population Healthy Nuclei (%) [8]: 77%
Population Hoechst High Intensity Objects (%) [8]: 5%
Population Membrane Permeable-Phenotype (%) [8]: 5%
Population Mitochondria Different-Phenotype (%) [8]: 63%
Population Mitotic Cells (%) [8]: 88%
Population Normal (%) [8]: 94%
Population Pyknosed Nuclei (%) [8]: 12%
Population Tubulin-Different-Phenotype (%) [8]: 45%
Total Cell Count [8]: 67
Population Apoptotic (%) [9]: 66%
Population Fragmented Nuclei (%) [9]: 30%
Population Healthy Nuclei (%) [9]: 58%
Population Hoechst High Intensity Objects (%) [9]: 18%
Population Membrane Permeable-Phenotype (%) [9]: 20%
Population Mitochondria Different-Phenotype (%) [9]: 3%
Population Mitotic Cells (%) [9]: 33%
Population Normal (%) [9]: 81%
Population Pyknosed Nuclei (%) [9]: 10%
Population Tubulin-Different-Phenotype (%) [9]: 30%
Total Cell Count [9]: 136
Population Apoptotic (%) [10]: 87%
Population Fragmented Nuclei (%) [10]: 24%
Population Healthy Nuclei (%) [10]: 68%
Population Hoechst High Intensity Objects (%) [10]: 9%
Population Membrane Permeable-Phenotype (%) [10]: 6%
Population Mitochondria Different-Phenotype (%) [10]: 7%
Population Mitotic Cells (%) [10]: 12%
Population Normal (%) [10]: 90%
Population Pyknosed Nuclei (%) [10]: 7%
Population Tubulin-Different-Phenotype (%) [10]: 44%
Total Cell Count [10]: 124
Population Apoptotic (%) [11]: 57%
Population Fragmented Nuclei (%) [11]: 39%
Population Healthy Nuclei (%) [11]: 54%
Population Hoechst High Intensity Objects (%) [11]: 12%
Population Membrane Permeable-Phenotype (%) [11]: 16%
Population Mitochondria Different-Phenotype (%) [11]: 25%
Population Mitotic Cells (%) [11]: 42%
Population Normal (%) [11]: 87%
Population Pyknosed Nuclei (%) [11]: 6%
Population Tubulin-Different-Phenotype (%) [11]: 79%
Total Cell Count [11]: 124
Population Apoptotic (%) [12]: 50%
Population Fragmented Nuclei (%) [12]: 42%
Population Healthy Nuclei (%) [12]: 52%
Population Membrane Permeable-Phenotype (%) [12]: 9%
Population Mitochondria Different-Phenotype (%) [12]: 34%
Population Mitotic Cells (%) [12]: 50%
Population Pyknosed Nuclei (%) [12]: 5%
Population Tubulin-Different-Phenotype (%) [12]: 88%
Total Cell Count [12]: 133
